Experimental data from different studies.
Each line is one published result; the experiments were not run side by side.
Read-out: enzyme activity
Action: inhibitor
CHEK2 R145W: Serine/threonine-protein kinase Chk2 (CHEK2, Homo sapiens, UniProt O96017, R145W)
CHEK2: Serine/threonine-protein kinase Chk2 (CHEK2, Homo sapiens, UniProt O96017)

| SMILES | target | test | setting | remaining activity [%] |
| --- | --- | --- | --- | --- |
| Cc1cnc(NC2CCOCC2)nc1-n1cnc(C(=O)NC(CN)c2cc(F)cc(Cl)c2)c1 (centres unmarked) | CHEK2 R145W | radiometric | 1 µM | 79 |
| O=C(Nc1cnn(-c2csc(C(=O)NC3COC3)c2)c1)Nc1ccccc1Cl | CHEK2 | – | 5 µM | 97.8 |
| Nc1nc(NC2CCCCC2)sc1C(=O)c1ccccc1 | CHEK2 | – | 10 µM | 61 |
| COc1cc(Nc2cnc(C#N)c(O[C@H](C)CN(C)C)n2)ncc1-c1cnn(C)c1 | CHEK2 | radiometric | 10 µM | 31 |
| CCCOc1ccc(OC)c(F)c1C(=O)c1ccc(C(=O)N[C@@H]2CNC[C@H]2NC(=O)c2ccc3[nH]ncc3c2)cc1 | CHEK2 R145W | – | 10 µM | 21 |
| COc1cc(Cl)c(C(=O)N[C@@H](CN[C@H]2CC[C@@H](N)CC2)Cc2ccc(C#N)cc2)cc1-c1ccc(CN[C@H](C)c2ccc(C)cc2)o1 | CHEK2 | – | 1 µM | 98 |
| Cc1ccc(NC(=O)c2ccc(C)c(C(F)(F)F)c2)cc1C#Cc1nn(C2CCC(O)CC2)c2ncnc(N)c12 (centres unmarked) | CHEK2 R145W | – | 10 µM | 102 |
| O=C(Nc1cnn(-c2csc(C(=O)NC3COC3)c2)c1)Nc1c(F)cccc1Cl | CHEK2 | – | 5 µM | 91.5 |
| CC(C)(O)[C@H]1CC[C@H](Nc2ccc3ncc(-c4cccc(C(F)(F)F)c4)n3n2)CC1 | CHEK2 | – | 1 µM | 97.4 |
| Oc1cccc(-c2nc(N3CCOCC3)c3oc4ncccc4c3n2)c1 | CHEK2 | – | 10 µM | 85 |
| CC(C)(C)c1nc2c(s1)c1nc(N)ncc1c1ccc(NS(=O)(=O)c3c(F)cccc3F)c(F)c12 | CHEK2 | radiometric | 1 µM | 72 |
